Tests used:
Assay type in all cases: functional
[1] = Cytotoxicity against human 184B5 cells after 48 hrs by SRB assay in presence of 0.5 uM 2-morpholino-8-phenyl-4H-chromen-4-one; settings: 184B5, 48 h
In short: (§1)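 184B5 immortalized breast epithelial cells were grown in mammary epithelial basal medium with MEGM supplements at 37 °C, 5% CO2. Cells (5000–10,000/well) were preincubated 24 h, then exposed to seven concentrations for 48 h, with the listed partner drug fixed at its stated level. Cells were TCA-fixed, SRB-stained and read at 515–564 nm. Final DMSO was ≤0.1%.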

[2] = test system: MDA-MB-231; test: Cytotoxicity against human MDA-MB-231 cells after 48 hrs by SRB assay in presence of 3.5 uM 4-(2-chloro-10H-phenoxazin-10-yl)-N,N-diethylbutan-1-amine hydrochloride; settings: MDA-MB-231, 48 h
In short: (§2)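 Breast cancer cells were grown in RPMI 1640 with 10% FBS and 2 mM L-glutamine at 37 °C, 5% CO2, seeded at 5000–10,000/well and allowed 24 h before dosing. Compounds were given as seven serially diluted concentrations for 48 h, with any partner drug held constant, at ≤0.1% final DMSO. Cells were TCA-fixed, SRB-stained and read at 515–564 nm. GI50 came from a variable-slope sigmoidal fit of growth relative to time-zero and untreated wells; values are means of triplicates from ≥3 experiments.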

[3] = Cytotoxicity against human 184B5 cells after 48 hrs by SRB assay in presence of 0.4 uM 1-(1-(4-(7-phenyl-1H-imidazo[4,5-g]quinoxalin-6-yl)benzyl)piperidin-4-yl)-1H-benzo[d]imidazol-2(3H)-one; in short: as §1
[4] = test system: MDA-MB-468; test: Cytotoxicity against human MDA-MB-468 cells after 48 hrs by SRB assay; settings: MDA-MB-468, 48 h; in short: as §2
[5] = test system: MCF7; test: Cytotoxicity against human MCF7 cells after 48 hrs by SRB assay in presence of 0.4 uM 1-(1-(4-(7-phenyl-1H-imidazo[4,5-g]quinoxalin-6-yl)benzyl)piperidin-4-yl)-1H-benzo[d]imidazol-2(3H)-one; in short: as §2
[6] = test system: MCF7; test: Cytotoxicity against human MCF7 cells after 48 hrs by SRB assay in presence of 3.5 uM 4-(2-chloro-10H-phenoxazin-10-yl)-N,N-diethylbutan-1-amine hydrochloride; settings: MCF7, 48 h; in short: as §2
[7] = test system: MDA-MB-468; test: Cytotoxicity against human MDA-MB-468 cells after 48 hrs by SRB assay in presence of 0.4 uM 1-(1-(4-(7-phenyl-1H-imidazo[4,5-g]quinoxalin-6-yl)benzyl)piperidin-4-yl)-1H-benzo[d]imidazol-2(3H)-one; in short: as §2
[8] = Cytotoxicity against human 184B5 cells after 48 hrs by SRB assay in presence of 3.5 uM 4-(2-chloro-10H-phenoxazin-10-yl)-N,N-diethylbutan-1-amine hydrochloride; settings: 184B5, 48 h; in short: as §1
[9] = Cytotoxicity against human 184B5 cells after 48 hrs by SRB assay; settings: 184B5, 48 h; in short: as §1
[10] = test system: MCF7; test: Cytotoxicity against human MCF7 cells after 48 hrs by SRB assay; settings: MCF7, 48 h; in short: as §2
[11] = test system: MDA-MB-468; test: Cytotoxicity against human MDA-MB-468 cells after 48 hrs by SRB assay in presence of 3.5 uM 4-(2-chloro-10H-phenoxazin-10-yl)-N,N-diethylbutan-1-amine hydrochloride; settings: MDA-MB-468, 48 h; in short: as §2
[12] = test system: MCF7; test: Cytotoxicity against human MCF7 cells after 48 hrs by SRB assay in presence of 0.04 uM (E)-5-(benzo[d]thiazol-2-yl)-3-ethyl-2-(2-(methyl(phenyl)amino)vinyl)-1-phenyl-1H-benzo[d]imidazol-3-ium iodide; settings: MCF7, 48 h; in short: as §2
[13] = test system: MDA-MB-231; test: Cytotoxicity against human MDA-MB-231 cells after 48 hrs by SRB assay in presence of 0.5 uM 2-morpholino-8-phenyl-4H-chromen-4-one; settings: MDA-MB-231, 48 h; in short: as §2
[14] = test system: MDA-MB-231; test: Cytotoxicity against human MDA-MB-231 cells after 48 hrs by SRB assay in presence of 0.04 uM (E)-5-(benzo[d]thiazol-2-yl)-3-ethyl-2-(2-(methyl(phenyl)amino)vinyl)-1-phenyl-1H-benzo[d]imidazol-3-ium iodide; settings: MDA-MB-231, 48 h; in short: as §2
[15] = test system: MDA-MB-468; test: Cytotoxicity against human MDA-MB-468 cells after 48 hrs by SRB assay in presence of 0.04 uM (E)-5-(benzo[d]thiazol-2-yl)-3-ethyl-2-(2-(methyl(phenyl)amino)vinyl)-1-phenyl-1H-benzo[d]imidazol-3-ium iodide; settings: MDA-MB-468, 48 h; in short: as §2
[16] = test system: MCF7; test: Cytotoxicity against human MCF7 cells after 48 hrs by SRB assay in presence of 0.5 uM 2-morpholino-8-phenyl-4H-chromen-4-one; settings: MCF7, 48 h; in short: as §2
[17] = test system: MDA-MB-468; test: Cytotoxicity against human MDA-MB-468 cells after 48 hrs by SRB assay in presence of 0.5 uM 2-morpholino-8-phenyl-4H-chromen-4-one; settings: MDA-MB-468, 48 h; in short: as §2
[18] = test system: MDA-MB-231; test: Cytotoxicity against human MDA-MB-231 cells after 48 hrs by SRB assay; settings: MDA-MB-231, 48 h; in short: as §2
[19] = test system: MDA-MB-231; test: Cytotoxicity against human MDA-MB-231 cells after 48 hrs by SRB assay in presence of 0.4 uM 1-(1-(4-(7-phenyl-1H-imidazo[4,5-g]quinoxalin-6-yl)benzyl)piperidin-4-yl)-1H-benzo[d]imidazol-2(3H)-one; in short: as §2
[20] = Cytotoxicity against human 184B5 cells after 48 hrs by SRB assay in presence of 0.04 uM (E)-5-(benzo[d]thiazol-2-yl)-3-ethyl-2-(2-(methyl(phenyl)amino)vinyl)-1-phenyl-1H-benzo[d]imidazol-3-ium iodide; settings: 184B5, 48 h; in short: as §1

Row | SMILES | GI50 [1] [µM] | GI50 [2] [µM] | GI50 [3] [µM] | GI50 [4] [µM] | GI50 [5] [µM] | GI50 [6] [µM] | GI50 [7] [µM] | GI50 [8] [µM] | GI50 [9] [µM] | GI50 [10] [µM] | GI50 [11] [µM] | GI50 [12] [µM] | GI50 [13] [µM] | GI50 [14] [µM] | GI50 [15] [µM] | GI50 [16] [µM] | GI50 [17] [µM] | GI50 [18] [µM] | GI50 [19] [µM] | GI50 [20] [µM]
1 | CCCCNc1ccnc2cc(Cl)ccc12 | > 20 | 6.5 | 16.6 | 6.02 | 5.6 | 11.4 | 7.09 | 19.4 | 18.4 | 8.45 | 4.3 | 10.2 | 11.3 | 12.3 | 3.95 | 9.55 | 7.42 | 15.9 | 8.8 | > 20
2 | CN(C)CCNc1ccnc2cc(F)ccc12 | > 20 | 2 | > 20 | 8.73 | 1.73 | 3.26 | 4.95 | > 20 | 40.4 | 3.42 | 4.61 | 2.56 | 9.45 | 2.5 | 4.87 | 2.64 | 7.62 | 7.08 | 1.94 | > 20
3 | COc1ccc2c(NCCN(C)C)ccnc2c1 | > 20 | 1.24 | > 20 | 4.8 | 1.82 | 3.66 | 5.91 | > 20 | 44.6 | 3.89 | 5.66 | 3.54 | 9.45 | 4.49 | 5.85 | 2.65 | 7.62 |  | 0.74 | > 20
4 | CCCCNc1ccnc2cc(F)ccc12 | 12.5 | 3.74 | 14.9 | 1.41 | 1.63 | 3.7 | 2.09 | 8.19 | 18.7 | 1.98 | 1.44 | 5.78 | 12.3 | 7.25 | 2.69 | 3.17 | 3.5 | 6.32 | 5.63 | 12.4
5 | CN(C)CCNc1ccnc2cc(Cl)ccc12 | > 20 | 0.74 | > 20 | 13.3 | 3.32 | 7.37 | 6.5 | > 20 | 44.5 | 15.4 | 3.24 | 4.96 | 9.88 | 5.66 | 3.43 | 7.54 | 19.3 | 8.59 | 2.87 | > 20
6 | CCN(CC)CCCC(C)Nc1ccnc2cc(Cl)ccc12 (stereo unspecified) [CHLOROQUINE PHOSPHATE] | > 20 | 6.08 | > 20 |  | 5.51 | 11.8 | 6.83 | > 20 | 76.1 |  | 2.81 | 7.54 | 18.8 | 8.33 | 6.53 | 7.71 | 9.14 |  | 12.6 | > 20
